In ChEMBL document CHEMBL1671684, “In vitro resistance profile of the hepatitis C virus NS3/4A protease inhibitor TMC435” (Antimicrob Agents Chemother, 2010):
pEC50: −log10 of the molar value.

Tested on: Hepatitis C virus
Assay: Ratio of EC50 for Hepatitis C virus subtype 1b expressing NS3 A156V mutant to EC50 for Hepatitis C virus subtype 1b expressing WT NS3 infected in HuH7 cells after 48 hrs by luciferase reporter assay
Type: functional, Hepacivirus hominis, genotype 1b, Huh-7
Details: not given
How it was run: (§1)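 Genotype 1b con1 subgenomic bicistronic replicon (clone ET) with luciferase reporter and adaptive mutations E1202G, T1280I, K1846T, carrying site-directed NS3 single or double mutations. 10 μg wild-type or mutant replicon RNA electroporated into Huh7-lunet cells, seeded 4,000 cells/well over a nine-point inhibitor dilution series, 48 h at 37°C, 5% CO2, then luminescence read. EC50 taken as median of individual experiments; fold change relative to parental replicon EC50.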

| SMILES | Ratio EC50 |
| --- | --- |
| COc1ccc2c(O[C@@H]3C[C@H]4C(=O)N[C@]5(C(=O)O)C[C@H]5/C=C\CCCCC[C@H](NC(=O)OC5CCCC5)C(=O)N4C3)cc(-c3csc(NC(C)C)n3)nc2c1 [CILUPREVIR] | 2085 |

Tested on: Hepatitis C virus
Assay: Antiviral activity against Hepatitis C virus subtype 1b expressing NS3 D168Y mutant infected in HuH7 cells after 48 hrs by luciferase reporter assay
Type: functional, organism-based, Hepacivirus hominis
Details: genotype 1b, Huh-7, 48 h
How it was run: as §1

| SMILES | pEC50 |
| --- | --- |
| COc1ccc2c(O[C@@H]3C[C@H]4C(=O)N[C@]5(C(=O)O)C[C@H]5/C=C\CCCCC[C@H](NC(=O)OC5CCCC5)C(=O)N4C3)cc(-c3csc(NC(C)C)n3)nc2c1 [CILUPREVIR] | 5.68 |

Tested on: Hepatitis C virus
Assay: Ratio of EC50 for Hepatitis C virus subtype 1b expressing NS3 T54S mutant to EC50 for Hepatitis C virus subtype 1b expressing WT NS3 infected in HuH7 cells after 48 hrs by luciferase reporter assay
Type: functional, Hepacivirus hominis, genotype 1b, Huh-7
Details: not given
How it was run: (§2)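 Transient replicon assay: site-directed single or multiple NS3 mutations engineered into genotype 1b (con1, clone ET) subgenomic bicistronic replicon with luciferase reporter and adaptive mutations E1202G, T1280I, K1846T. Huh7-lunet cells electroporated with 10 μg wild-type or mutant replicon RNA, seeded 4,000 cells/well with nine-point inhibitor dilution; 48 h, 37°C, 5% CO2; luminescence read-out. EC50 as median of individual experiments; fold change versus parental replicon EC50.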

| SMILES | Ratio EC50 |
| --- | --- |
| COc1ccc2c(O[C@@H]3C[C@H]4C(=O)N[C@]5(C(=O)O)C[C@H]5/C=C\CCCCC[C@H](NC(=O)OC5CCCC5)C(=O)N4C3)cc(-c3csc(NC(C)C)n3)nc2c1 [CILUPREVIR] | 1.9 |

Tested on: Hepatitis C virus
Assay: Ratio of EC50 for Hepatitis C virus subtype 1b expressing NS3 Q80R mutant to EC50 for Hepatitis C virus subtype 1b expressing WT NS3 infected in HuH7 cells after 48 hrs by luciferase reporter assay
Type: functional, Hepacivirus hominis, genotype 1b, Huh-7
Details: not given
How it was run: as §2

| SMILES | Ratio EC50 |
| --- | --- |
| COc1ccc2c(O[C@@H]3C[C@H]4C(=O)N[C@]5(C(=O)O)C[C@H]5/C=C\CCCCC[C@H](NC(=O)OC5CCCC5)C(=O)N4C3)cc(-c3csc(NC(C)C)n3)nc2c1 [CILUPREVIR] | 1.6 |

Tested on: Hepatitis C virus
Assay: Antiviral activity against Hepatitis C virus subtype 1b expressing NS3 D168H mutant infected in HuH7 cells after 48 hrs by luciferase reporter assay
Type: functional, organism-based, Hepacivirus hominis
Details: genotype 1b, Huh-7, 48 h
How it was run: as §1

| SMILES | pEC50 |
| --- | --- |
| COc1ccc2c(O[C@@H]3C[C@H]4C(=O)N[C@]5(C(=O)O)C[C@H]5/C=C\CCCCC[C@H](NC(=O)OC5CCCC5)C(=O)N4C3)cc(-c3csc(NC(C)C)n3)nc2c1 [CILUPREVIR] | 6.67 |

Tested on: Hepatitis C virus
Assay: Ratio of EC50 for Hepatitis C virus subtype 1b expressing NS3 D168V mutant to EC50 for Hepatitis C virus subtype 1b expressing WT NS3 infected in HuH7 cells after 48 hrs by luciferase reporter assay
Type: functional, Hepacivirus hominis, genotype 1b, Huh-7
Details: not given
How it was run: as §2

| SMILES | Ratio EC50 |
| --- | --- |
| COc1ccc2c(O[C@@H]3C[C@H]4C(=O)N[C@]5(C(=O)O)C[C@H]5/C=C\CCCCC[C@H](NC(=O)OC5CCCC5)C(=O)N4C3)cc(-c3csc(NC(C)C)n3)nc2c1 [CILUPREVIR] | 3213 |

Tested on: Hepatitis C virus
Assay: Antiviral activity against Hepatitis C virus subtype 1b expressing NS3 Q80G mutant infected in HuH7 cells after 48 hrs by luciferase reporter assay
Type: functional, organism-based, Hepacivirus hominis
Details: genotype 1b, Huh-7, 48 h
How it was run: as §1

| SMILES | pEC50 |
| --- | --- |
| COc1ccc2c(O[C@@H]3C[C@H]4C(=O)N[C@]5(C(=O)O)C[C@H]5/C=C\CCCCC[C@H](NC(=O)OC5CCCC5)C(=O)N4C3)cc(-c3csc(NC(C)C)n3)nc2c1 [CILUPREVIR] | 8.52 |

Tested on: Hepatitis C virus
Assay: Ratio of EC50 for Hepatitis C virus subtype 1b expressing NS3 A156S mutant to EC50 for Hepatitis C virus subtype 1b expressing WT NS3 infected in HuH7 cells after 48 hrs by luciferase reporter assay
Type: functional, Hepacivirus hominis, genotype 1b, Huh-7
Details: not given
How it was run: as §1

| SMILES | Ratio EC50 |
| --- | --- |
| COc1ccc2c(O[C@@H]3C[C@H]4C(=O)N[C@]5(C(=O)O)C[C@H]5/C=C\CCCCC[C@H](NC(=O)OC5CCCC5)C(=O)N4C3)cc(-c3csc(NC(C)C)n3)nc2c1 [CILUPREVIR] | 2.8 |

Tested on: Hepatitis C virus
Assay: Ratio of EC50 for Hepatitis C virus subtype 1b expressing NS3 R155Q mutant to EC50 for Hepatitis C virus subtype 1b expressing WT NS3 infected in HuH7 cells after 48 hrs by luciferase reporter assay
Type: functional, Hepacivirus hominis, genotype 1b, Huh-7
Details: not given
How it was run: as §2

| SMILES | Ratio EC50 |
| --- | --- |
| COc1ccc2c(O[C@@H]3C[C@H]4C(=O)N[C@]5(C(=O)O)C[C@H]5/C=C\CCCCC[C@H](NC(=O)OC5CCCC5)C(=O)N4C3)cc(-c3csc(NC(C)C)n3)nc2c1 [CILUPREVIR] | 242 |

Tested on: Hepatitis C virus
Assay: Ratio of EC50 for Hepatitis C virus subtype 1b expressing NS3 D168Y mutant to EC50 for Hepatitis C virus subtype 1b expressing WT NS3 infected in HuH7 cells after 48 hrs by luciferase reporter assay
Type: functional, Hepacivirus hominis, genotype 1b, Huh-7
Details: not given
How it was run: as §2

| SMILES | Ratio EC50 |
| --- | --- |
| COc1ccc2c(O[C@@H]3C[C@H]4C(=O)N[C@]5(C(=O)O)C[C@H]5/C=C\CCCCC[C@H](NC(=O)OC5CCCC5)C(=O)N4C3)cc(-c3csc(NC(C)C)n3)nc2c1 [CILUPREVIR] | 2488 |

Tested on: Hepatitis C virus
Assay: Ratio of EC50 for Hepatitis C virus subtype 1b expressing NS3 Q80G mutant to EC50 for Hepatitis C virus subtype 1b expressing WT NS3 infected in HuH7 cells after 48 hrs by luciferase reporter assay
Type: functional, Hepacivirus hominis, genotype 1b, Huh-7
Details: not given
How it was run: as §2

| SMILES | Ratio EC50 |
| --- | --- |
| COc1ccc2c(O[C@@H]3C[C@H]4C(=O)N[C@]5(C(=O)O)C[C@H]5/C=C\CCCCC[C@H](NC(=O)OC5CCCC5)C(=O)N4C3)cc(-c3csc(NC(C)C)n3)nc2c1 [CILUPREVIR] | 4.9 |

Tested on: Hepatitis C virus
Assay: Antiviral activity against Hepatitis C virus subtype 1b expressing NS3 R155I mutant infected in HuH7 cells after 48 hrs by luciferase reporter assay
Type: functional, organism-based, Hepacivirus hominis
Details: genotype 1b, Huh-7, 48 h
How it was run: as §1

| SMILES | pEC50 |
| --- | --- |
| COc1ccc2c(O[C@@H]3C[C@H]4C(=O)N[C@]5(C(=O)O)C[C@H]5/C=C\CCCCC[C@H](NC(=O)OC5CCCC5)C(=O)N4C3)cc(-c3csc(NC(C)C)n3)nc2c1 [CILUPREVIR] | 7.54 |

Tested on: Hepatitis C virus
Assay: Antiviral activity against Hepatitis C virus subtype 1b expressing NS3 T54S mutant infected in HuH7 cells after 48 hrs by luciferase reporter assay
Type: functional, organism-based, Hepacivirus hominis
Details: genotype 1b, Huh-7, 48 h
How it was run: as §1

| SMILES | pEC50 |
| --- | --- |
| COc1ccc2c(O[C@@H]3C[C@H]4C(=O)N[C@]5(C(=O)O)C[C@H]5/C=C\CCCCC[C@H](NC(=O)OC5CCCC5)C(=O)N4C3)cc(-c3csc(NC(C)C)n3)nc2c1 [CILUPREVIR] | 9.05 |

Tested on: Hepatitis C virus
Assay: Antiviral activity against Hepatitis C virus subtype 1b expressing NS3 R155G mutant infected in HuH7 cells after 48 hrs by luciferase reporter assay
Type: functional, organism-based, Hepacivirus hominis
Details: genotype 1b, Huh-7, 48 h
How it was run: as §1

| SMILES | pEC50 |
| --- | --- |
| COc1ccc2c(O[C@@H]3C[C@H]4C(=O)N[C@]5(C(=O)O)C[C@H]5/C=C\CCCCC[C@H](NC(=O)OC5CCCC5)C(=O)N4C3)cc(-c3csc(NC(C)C)n3)nc2c1 [CILUPREVIR] | 6.00 |

Tested on: Hepatitis C virus
Assay: Ratio of EC50 for Hepatitis C virus subtype 1b expressing NS3 D168T mutant to EC50 for Hepatitis C virus subtype 1b expressing WT NS3 infected in HuH7 cells after 48 hrs by luciferase reporter assay
Type: functional, Hepacivirus hominis, genotype 1b, Huh-7
Details: not given
How it was run: as §2

| SMILES | Ratio EC50 |
| --- | --- |
| COc1ccc2c(O[C@@H]3C[C@H]4C(=O)N[C@]5(C(=O)O)C[C@H]5/C=C\CCCCC[C@H](NC(=O)OC5CCCC5)C(=O)N4C3)cc(-c3csc(NC(C)C)n3)nc2c1 [CILUPREVIR] | 844 |

Tested on: Hepatitis C virus
Assay: Antiviral activity against Hepatitis C virus subtype 1b expressing NS3 Q80R mutant infected in HuH7 cells after 48 hrs by luciferase reporter assay
Type: functional, organism-based, Hepacivirus hominis
Details: genotype 1b, Huh-7, 48 h
How it was run: as §1

| SMILES | pEC50 |
| --- | --- |
| COc1ccc2c(O[C@@H]3C[C@H]4C(=O)N[C@]5(C(=O)O)C[C@H]5/C=C\CCCCC[C@H](NC(=O)OC5CCCC5)C(=O)N4C3)cc(-c3csc(NC(C)C)n3)nc2c1 [CILUPREVIR] | 8.85 |
